In ChEMBL document CHEMBL5236552, “Discovery of Soticlestat, a Potent and Selective Inhibitor for Cholesterol 24-Hydroxylase (CH24H)” (J Med Chem, 2021):

Key:
[1] = Inhibition of cortisol synthesis in human NCI-H295R cells by Enzyme immunoassay; assay type: functional, cell-based
Procedure, shortened: (§1)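 H295R adrenocortical cells grown in DMEM/F12 with 2.5% Nu-serum and 1% ITS-plus, seeded at 5×10^4 per well for three nights, then primed two nights with 20 µM forskolin. Cells washed, then exposed overnight to compound in DMEM/F12 with 1% ITS-plus and 20 µM forskolin. Cortisol, testosterone, aldosterone and corticosterone in the supernatant measured by competitive EIA against a calibration curve; triplicate, mean ± SEM.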

[2] = Inhibition of aldosterone synthesis in human NCI-H295R cells by Enzyme immunoassay; assay type: functional, cell-based; procedure, shortened: as §1
[3] = Inhibition of testosterone synthesis in human NCI-H295R cells by Enzyme immunoassay; assay type: functional, cell-based; procedure, shortened: as §1
[4] = Inhibition of corticosterone synthesis in human NCI-H295R cells by Enzyme immunoassay; assay type: functional, cell-based; procedure, shortened: as §1
CYP3A4 = CYP3A4 (Homo sapiens, UniProt P08684); test: Inhibition of CYP3A4 (unknown origin) at 10 uM using testosterone as substrate incubated for 60 mins by LC-MS/MS analysis relative to control; assay type: ADME; conditions: probe testosterone
Procedure, shortened: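 CYP3A4-expressing microsomes in 50 mmol/L phosphate buffer (pH 7.4) with an NADPH-generating system (MgCl2, β-NADP+, glucose-6-phosphate, G6P dehydrogenase). Testosterone was the substrate and test compound was 10 µmol/L, with final solvent at 0.5%. Incubated 60 min, stopped with acetonitrile, and 6β-hydroxytestosterone read by LC/MS/MS. Run in triplicate; reported as % activity remaining versus an inhibitor-free control.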

[5] = target: Cholesterol 24-hydroxylase (Homo sapiens, UniProt Q9Y6A2); test: Inhibition of full length N-terminal his6-tagged human CH24H (28 to 494 residues) expressed in Escherichia coli DH5alpha using [14C] cholesterol as substrate preincubated for 15 mins followed by substrate addition and measured after 5 min in presence of beta-NADPH
[6] = Metabolic stability in human liver microsome assessed as clearance at 1 uM incubated for 15 to 30 mins in presence of NADPH by LC-MS/MS analysis; assay type: ADME; conditions: liver microsomes, time 15-30 min, read-out: CLH
Procedure, shortened: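 Human liver microsomes (0.2 mg protein/mL) were mixed with compound (1 µM) in phosphate buffer (pH 7.4) and started with an NADPH-generating system. Incubated at 37 °C for 15 and 30 min, with zero-time samples as controls, then stopped with acetonitrile. Remaining compound in the supernatant was measured by LC/MS/MS.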

Cytochrome P450 2C8 = target: T1, Cytochrome P450 2C8 (Homo sapiens, UniProt P10632); test: Inhibition of CYP2C8 (unknown origin) using amodiaquine as substrate incubated for 10 to 20 mins in presence of NADPH-generating system by LC-MS/MS analysis; assay type: ADME
T1 sequence (P10632 whole entry): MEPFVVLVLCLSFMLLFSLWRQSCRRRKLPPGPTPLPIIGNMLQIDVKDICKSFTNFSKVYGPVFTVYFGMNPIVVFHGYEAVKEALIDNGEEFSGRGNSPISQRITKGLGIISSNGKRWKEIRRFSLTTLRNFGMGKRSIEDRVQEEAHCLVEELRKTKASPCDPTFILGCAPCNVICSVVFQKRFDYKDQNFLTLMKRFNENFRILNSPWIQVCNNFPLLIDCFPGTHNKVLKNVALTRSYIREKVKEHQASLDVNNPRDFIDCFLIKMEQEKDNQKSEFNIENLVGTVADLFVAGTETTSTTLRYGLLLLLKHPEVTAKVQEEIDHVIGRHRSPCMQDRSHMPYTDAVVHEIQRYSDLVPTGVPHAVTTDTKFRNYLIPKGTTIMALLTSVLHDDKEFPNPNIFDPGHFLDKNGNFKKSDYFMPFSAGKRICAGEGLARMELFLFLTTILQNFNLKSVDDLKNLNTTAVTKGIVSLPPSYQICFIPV
Procedure, shortened: (§2)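 Recombinant CYP-expressing microsomes (CYP1A2, 2C8, 2C9, 2C19, 2D6, 3A4) in 50 mM phosphate buffer pH 7.4 with NADPH-generating system. Substrates: phenacetin, amodiaquine, tolbutamide, (S)-mephenytoin, bufuralol, testosterone, respectively. Test compounds at 1–100 µM final, 0.5% final solvent. Incubated 10–20 min at 37 °C in duplicate, stopped with acetonitrile. Metabolite peaks read by LC/MS/MS; activity given as % remaining versus no-inhibitor control.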

[7] = Inhibition of corticosterone synthesis in human NCI-H295R cells at 10 uM by Enzyme immunoassay relative to control; assay type: functional; procedure, shortened: as §1
Cytochrome P450 2C19 = Cytochrome P450 2C19 (Homo sapiens, UniProt P33261); test: Inhibition of CYP2C19 (unknown origin) using (S)-mephenytoin as substrate incubated for 10 to 20 mins in presence of NADPH-generating system by LC-MS/MS analysis
Mus musculus [8] = test: In vivo inhibition of […] CH24H in C57BL/6N mouse brain assessed as reduction in 24HC level at 3 mg/kg, po measured after 24 hrs relative to control; assay type: functional
Procedure, shortened: (§3)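 Female C57BL/6N mice, 7–8 weeks, 3 per group; single oral gavage in 0.5% aqueous methylcellulose (10 mL/kg) at 1, 3 or 10 mg/kg. Brains collected up to 24 h after dosing and homogenized in about 4-fold saline. 24HC extracted with acetonitrile/methanol/formic acid, quantified by UPLC on a C18 column at 40 °C, and expressed as % of control; mean + SD.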

[9] = Inhibition of cortisol synthesis in human NCI-H295R cells at 10 uM by Enzyme immunoassay relative to control; assay type: functional; procedure, shortened: as §1
Cytochrome P450 2D6 = Cytochrome P450 2D6 (Homo sapiens, UniProt P10635); test: Inhibition of CYP2D6 (unknown origin) using bufuralol as substrate incubated for 10 to 20 mins in presence of NADPH-generating system by LC-MS/MS analysis
[10] = Drug concentration in po dosed C57BL/6N mouse brain measured upto 24 hrs by LC-MS analysis; assay type: ADME, organism-based; conditions: in vivo, dose 1-10 mg/kg
Procedure, shortened: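 Female C57BL/6N mice, 7–8 weeks, 3 per group; single oral gavage at 1, 3 and 10 mg/kg in 0.5% aqueous methylcellulose (10 mL/kg). Brains taken at 0.5–24 h (from 0.25 h at 10 mg/kg) and homogenized in about 4-fold saline. Homogenate mixed with acetonitrile plus internal standard, centrifuged, and quantified by LC-MS/MS in MRM mode (m/z 374.20→183.10).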

Cytochrome P450 1A2 = target: T2, Cytochrome P450 1A2 (Homo sapiens, UniProt P05177); test: Inhibition of CYP1A2 (unknown origin) using phenacetin as substrate incubated for 10 to 20 mins in presence of NADPH-generating system by LC-MS/MS analysis; assay type: ADME; procedure, shortened: as §2
T2 sequence (P05177 whole entry): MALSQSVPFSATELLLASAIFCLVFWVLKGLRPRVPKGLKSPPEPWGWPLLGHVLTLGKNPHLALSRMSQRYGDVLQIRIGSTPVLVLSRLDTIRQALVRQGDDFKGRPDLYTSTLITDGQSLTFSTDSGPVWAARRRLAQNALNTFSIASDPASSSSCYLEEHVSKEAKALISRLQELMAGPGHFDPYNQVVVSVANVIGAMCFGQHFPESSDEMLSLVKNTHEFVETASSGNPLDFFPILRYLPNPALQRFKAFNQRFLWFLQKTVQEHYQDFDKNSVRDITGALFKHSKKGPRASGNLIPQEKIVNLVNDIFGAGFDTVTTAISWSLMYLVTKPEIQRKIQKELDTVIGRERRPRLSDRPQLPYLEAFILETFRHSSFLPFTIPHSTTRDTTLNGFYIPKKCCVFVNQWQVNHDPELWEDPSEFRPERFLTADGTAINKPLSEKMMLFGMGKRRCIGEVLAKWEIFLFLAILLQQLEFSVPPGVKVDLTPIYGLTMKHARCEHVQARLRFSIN

[11] = Inhibition of testosterone synthesis in human NCI-H295R cells at 10 uM by Enzyme immunoassay relative to control; assay type: functional; procedure, shortened: as §1
Mus musculus [12] = test: In vivo inhibition of […] CH24H in po dosed C57BL/6N mouse brain assessed as reduction in 24HC level measured upto 24 hrs; assay type: functional, organism-based; conditions: dose 1-10 mg/kg; procedure, shortened: as §3
[13] = Inhibition of aldosterone synthesis in human NCI-H295R cells at 10 uM by Enzyme immunoassay relative to control; assay type: functional; procedure, shortened: as §1
Cytochrome P450 2C9 = Cytochrome P450 2C9 (Homo sapiens, UniProt P11712); test: Inhibition of CYP2C9 (unknown origin) using tolbutamide as substrate incubated for 10 to 20 mins in presence of NADPH-generating system by LC-MS/MS analysis; assay type: ADME; procedure, shortened: as §2
Mus musculus [14] = test: In vivo inhibition of […] CH24H in C57BL/6N mouse brain assessed as reduction in 24HC level at 10 mg/kg, po measured after 24 hrs relative to control; assay type: functional; procedure, shortened: as §3

Chain of CYP3A4 (P08684 whole entry): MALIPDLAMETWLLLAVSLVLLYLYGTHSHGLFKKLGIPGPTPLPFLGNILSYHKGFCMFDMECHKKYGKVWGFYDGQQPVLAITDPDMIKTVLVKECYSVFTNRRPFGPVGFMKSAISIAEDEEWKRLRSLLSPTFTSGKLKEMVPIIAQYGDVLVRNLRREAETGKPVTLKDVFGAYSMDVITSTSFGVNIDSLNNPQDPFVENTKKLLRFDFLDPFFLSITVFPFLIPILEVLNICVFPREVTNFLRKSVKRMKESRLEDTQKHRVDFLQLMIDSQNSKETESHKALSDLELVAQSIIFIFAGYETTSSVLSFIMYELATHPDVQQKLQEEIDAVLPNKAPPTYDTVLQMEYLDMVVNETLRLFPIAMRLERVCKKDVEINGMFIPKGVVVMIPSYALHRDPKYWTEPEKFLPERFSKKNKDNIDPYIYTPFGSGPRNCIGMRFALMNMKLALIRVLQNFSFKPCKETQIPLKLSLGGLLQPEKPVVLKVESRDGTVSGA
Chain of Cholesterol 24-hydroxylase (Q9Y6A2 whole entry, the tested form may be a part): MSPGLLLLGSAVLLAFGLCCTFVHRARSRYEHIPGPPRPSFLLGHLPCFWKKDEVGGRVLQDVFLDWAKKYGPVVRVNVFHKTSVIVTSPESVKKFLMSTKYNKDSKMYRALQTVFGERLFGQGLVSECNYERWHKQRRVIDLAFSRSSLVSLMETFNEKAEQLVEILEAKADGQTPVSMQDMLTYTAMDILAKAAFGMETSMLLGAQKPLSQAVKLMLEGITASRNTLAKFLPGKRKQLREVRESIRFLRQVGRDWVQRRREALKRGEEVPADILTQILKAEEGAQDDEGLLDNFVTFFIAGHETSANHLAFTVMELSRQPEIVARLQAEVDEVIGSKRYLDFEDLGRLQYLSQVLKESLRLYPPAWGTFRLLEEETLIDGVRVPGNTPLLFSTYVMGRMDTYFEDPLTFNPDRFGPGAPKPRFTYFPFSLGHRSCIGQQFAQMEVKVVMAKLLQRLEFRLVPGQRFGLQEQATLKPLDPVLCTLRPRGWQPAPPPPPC
Chain of Cytochrome P450 2C9 (P11712 whole entry): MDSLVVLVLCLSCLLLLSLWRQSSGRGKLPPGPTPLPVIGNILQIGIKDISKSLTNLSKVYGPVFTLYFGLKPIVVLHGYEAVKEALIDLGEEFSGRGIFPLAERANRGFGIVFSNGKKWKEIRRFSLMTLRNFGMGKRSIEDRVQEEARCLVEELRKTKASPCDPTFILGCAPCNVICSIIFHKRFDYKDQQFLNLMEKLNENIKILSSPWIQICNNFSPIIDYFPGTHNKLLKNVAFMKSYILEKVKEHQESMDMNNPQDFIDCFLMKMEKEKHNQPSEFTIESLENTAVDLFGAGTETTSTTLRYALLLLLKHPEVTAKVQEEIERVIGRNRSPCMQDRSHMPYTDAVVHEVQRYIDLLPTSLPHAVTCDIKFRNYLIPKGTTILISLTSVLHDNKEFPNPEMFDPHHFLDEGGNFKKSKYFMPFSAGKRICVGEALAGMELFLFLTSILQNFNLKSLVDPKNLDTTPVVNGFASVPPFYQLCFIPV
Chain of Cytochrome P450 2D6 (P10635 whole entry): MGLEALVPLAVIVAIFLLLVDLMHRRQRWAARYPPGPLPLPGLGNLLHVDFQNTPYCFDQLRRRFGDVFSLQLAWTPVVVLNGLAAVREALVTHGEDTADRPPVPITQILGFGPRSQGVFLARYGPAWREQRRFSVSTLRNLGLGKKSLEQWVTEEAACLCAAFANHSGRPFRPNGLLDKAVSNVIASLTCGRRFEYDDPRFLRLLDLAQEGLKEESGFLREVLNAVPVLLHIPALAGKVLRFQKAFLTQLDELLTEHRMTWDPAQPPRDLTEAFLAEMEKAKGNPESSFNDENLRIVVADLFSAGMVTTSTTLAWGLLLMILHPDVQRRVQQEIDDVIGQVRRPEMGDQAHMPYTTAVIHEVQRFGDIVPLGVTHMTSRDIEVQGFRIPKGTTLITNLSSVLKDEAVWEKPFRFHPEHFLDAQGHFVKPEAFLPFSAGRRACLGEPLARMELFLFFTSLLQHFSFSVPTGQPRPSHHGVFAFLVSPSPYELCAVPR
Chain of Cytochrome P450 2C19 (P33261 whole entry): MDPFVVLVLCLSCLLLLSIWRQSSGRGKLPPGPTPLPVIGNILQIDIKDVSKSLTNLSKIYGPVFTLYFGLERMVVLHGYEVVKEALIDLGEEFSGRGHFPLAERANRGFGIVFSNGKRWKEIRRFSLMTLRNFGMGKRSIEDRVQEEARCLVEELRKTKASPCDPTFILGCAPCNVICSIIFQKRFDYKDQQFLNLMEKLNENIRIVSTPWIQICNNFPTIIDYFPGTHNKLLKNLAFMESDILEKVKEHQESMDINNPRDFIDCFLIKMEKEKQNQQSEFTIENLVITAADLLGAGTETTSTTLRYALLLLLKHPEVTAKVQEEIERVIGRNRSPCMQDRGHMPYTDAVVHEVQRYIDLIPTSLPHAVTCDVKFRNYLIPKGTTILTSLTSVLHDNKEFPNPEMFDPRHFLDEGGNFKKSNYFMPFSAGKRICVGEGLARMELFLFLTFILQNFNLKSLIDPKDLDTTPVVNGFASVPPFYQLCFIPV

SMILES | inhibition at 1 h, 10 µM (CYP3A4) | IC50 [5] | further results
CC(=O)N1CCN(c2ccc(OCC3COC(Cn4ccnc4)(c4ccc(Cl)cc4Cl)O3)cc2)CC1 (stereo not given) [KETOCONAZOLE] |  |  | IC50 [1]: 440 nM; IC50 [2]: 1400 nM; IC50 [3]: 340 nM; IC50 [4]: 2500 nM
Cc1ccc(-c2ccncc2)c(C(=O)N2CCN(C(=O)c3ccccc3)CC2)c1 |  | > 10000 nM | 
Cc1ccccc1C1=NN(C(=O)c2ccncc2)C(C)(C)C1 |  | 60 nM | 
O=C(c1ccccc1-c1ccncn1)N1CCC(O)(Cc2ccccc2)CC1 | 17% | 4.3 nM | microsomal CLint at 1 µM [6]: 70 µL/min/mg
Cc1ccc(-c2ccncc2)c(C(=O)N2CCN(Cc3ccccc3)C(=O)C2)c1 |  | 89 nM | 
CCC1(O)CCN(C(=O)c2cc(C)ccc2-c2ccncc2)CC1 |  | 540 nM | 
Cc1ccc(-c2ccncc2)c(C(=O)N2CCC(Cc3ccccc3)CC2)c1 |  | 110 nM | 
Cc1ccc(-c2ccncc2)c(C(=O)N2CCN(Cc3ccccc3)CC2)c1 |  | 93 nM | 
Cc1ccc(-c2ccncc2)c(C(=O)N2CCC(O)CC2)c1 |  | 7700 nM | 
C[C@@H](c1ncncc1F)[C@](O)(Cn1cncn1)c1ccc(F)cc1F [VORICONAZOLE] |  | > 10000 nM | 
O=C(c1cccnc1-c1ccncc1)N1CCC(O)(Cc2ccccc2)CC1 [SOTICLESTAT] | 28% | 7.4 nM | IC50 (Cytochrome P450 2C8): 62000 nM; inhibition at 10 µM [7]: -6%; IC50 (Cytochrome P450 2C19): 14000 nM; inhibition in vivo at 3 mg/kg (Mus musculus [8]): 25%; inhibition at 10 µM [9]: 0.2%; IC50 (Cytochrome P450 2D6): > 100000 nM; Drug uptake [10]: Dose-Dependent Effect; IC50 (Cytochrome P450 1A2): > 100000 nM; inhibition at 10 µM [11]: -0.4%; inhibition (Mus musculus [12]): Dose-Dependent Effect; inhibition at 10 µM [13]: -3.8%; IC50 (Cytochrome P450 2C9): 19000 nM; microsomal CLint at 1 µM [6]: 22 µL/min/mg; inhibition in vivo at 10 mg/kg (Mus musculus [14]): 33%
O=C(c1cccnc1-c1ccncc1)N1CCC(O)(Cc2ccccn2)CC1 | 5.3% | 100 nM | 
O=C(c1cccnc1-c1ccncn1)N1CCC(O)(Cc2ccccc2)CC1 | 13% | 19 nM | microsomal CLint at 1 µM [6]: 17 µL/min/mg
O=C(c1ccncc1)N1N=C(c2ccccc2)CC1(O)C(F)(F)F (stereo not given) |  | 350 nM | 
COC(=O)c1cc(C)ccc1-c1ccncc1 |  | 1900 nM | 
Cc1ccc(-c2ccncc2)c(C(=O)N2CCC(Cc3ccccc3)C(O)C2)c1 (racemic) |  | 16 nM | 
O=C(c1ccccc1-c1ccncn1)N1CCC(O)(Cc2ccccn2)CC1 | 8.8% | 36 nM | microsomal CLint at 1 µM [6]: 9 µL/min/mg

Further lines, with some results ahead:

inhibition at 1 h, 10 µM (CYP3A4) | IC50 [5] | SMILES | further results
71% | 7.8 nM | Cc1cccc(-c2ccncc2)c1C(=O)N1CCC(O)(Cc2ccccc2)CC1 | 
 | 1200 nM | Cc1ccc(-c2ccncc2)c(C(=O)N2CCC(O)(c3ccccc3)CC2)c1 | 
77% | 130 nM | Cc1cccc(C(=O)N2CCC(O)(Cc3ccccc3)CC2)c1-c1ccncc1 | 
91% | 4.9 nM | Cc1ccc(-c2ccncc2C)c(C(=O)N2CCC(O)(Cc3ccccc3)CC2)c1 | 
55% | 6.1 nM | O=C(c1cc(F)ccc1-c1ccncc1)N1CCC(O)(Cc2ccccc2)CC1 | 
 | 74 nM | COC1(Cc2ccccc2)CCN(C(=O)c2cc(C)ccc2-c2ccncc2)CC1 | 
75% | 2.4 nM | O=C(c1cc(Cl)ccc1-c1ccncc1)N1CCC(O)(Cc2ccccc2)CC1 | 
77% | 17 nM | Cc1ccc(-c2ccncc2F)c(C(=O)N2CCC(O)(Cc3ccccc3)CC2)c1 | 
60% | > 10000 nM | Cc1ccc(-c2ccnc(C)c2)c(C(=O)N2CCC(O)(Cc3ccccc3)CC2)c1 | 
65% | 4.4 nM | Cc1ccc(C(=O)N2CCC(O)(Cc3ccccc3)CC2)c(-c2ccncc2)c1 | 
67% | 2.7 nM | Cc1ccc(-c2ccncc2)c(C(=O)N2CCC(O)(Cc3ccccc3)CC2)c1 | 
67% | 4.7 nM | COc1ccc(-c2ccncc2)c(C(=O)N2CCC(O)(Cc3ccccc3)CC2)c1 | 
18% | 21 nM | O=C(c1ccccc1-c1ccncc1)N1CCC(O)(Cc2ccccn2)CC1 | microsomal CLint at 1 µM [6]: 22 µL/min/mg
45% | 7.9 nM | O=C(c1ccccc1-c1ccncc1)N1CCC(O)(Cc2ccccc2)CC1 | microsomal CLint at 1 µM [6]: 120 µL/min/mg
